This note sets out measurements from ChEMBL document CHEMBL1127320, “Dual-action cephalosporins incorporating a 3'-tertiary-amine-linked quinolone” (J Med Chem, 1994).

Experiment [1] deals with Pseudomonas aeruginosa. The experiment can be described thus: In vitro minimum inhibitory concentration was measured against Pseudomonas aeruginosa 18S/H strain. Format: functional. An outline of the steps: (§1)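 Streptococci were tested on brain heart infusion agar plus 20 units/mL catalase, Proteus on Mueller-Hinton with 3% agar, and others on Mueller-Hinton agar. Inocula were 100-fold-diluted overnight cultures, about 3 × 10^4 CFU/spot, read after overnight incubation at 36 °C.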

The subject of experiment [2] is Escherichia coli. The experiment is described as follows: In vitro minimum inhibitory concentration was measured against Escherichia coli 257 strain. In kind it is functional. An outline of the steps:
as §1

Experiment [3] relates to Enterobacter cloacae. The experiment is described as follows: In vitro minimum inhibitory concentration was measured against Enterobacter cloacae 5699 strain. Format: functional.
Experiment [4] concerns the target T1, Peptidoglycan D,D-transpeptidase MrdA (Escherichia coli K-12) (UniProt P0AD65).
T1 sequence (whole entry): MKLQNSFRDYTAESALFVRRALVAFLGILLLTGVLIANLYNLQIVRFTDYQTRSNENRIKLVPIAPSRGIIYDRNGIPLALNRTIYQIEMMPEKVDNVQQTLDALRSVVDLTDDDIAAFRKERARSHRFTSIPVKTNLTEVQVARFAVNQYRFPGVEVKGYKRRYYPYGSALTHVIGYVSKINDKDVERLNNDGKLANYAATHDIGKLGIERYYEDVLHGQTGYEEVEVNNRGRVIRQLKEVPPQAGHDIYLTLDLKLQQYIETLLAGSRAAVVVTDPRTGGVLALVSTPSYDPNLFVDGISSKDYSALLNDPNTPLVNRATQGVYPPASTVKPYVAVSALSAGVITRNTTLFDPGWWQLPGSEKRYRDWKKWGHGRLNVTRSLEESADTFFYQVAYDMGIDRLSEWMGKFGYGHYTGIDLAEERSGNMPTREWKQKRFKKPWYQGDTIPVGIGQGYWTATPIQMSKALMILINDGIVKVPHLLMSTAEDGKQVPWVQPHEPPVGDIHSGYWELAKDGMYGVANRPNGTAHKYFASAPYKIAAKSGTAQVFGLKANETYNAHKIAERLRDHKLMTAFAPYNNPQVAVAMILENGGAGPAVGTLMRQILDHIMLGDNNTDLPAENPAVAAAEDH
The experiment can be described thus: Affinity for penicillin binding protein 2 of Escherichia coli UB1005 (DC0) was evaluated. The arrangement: unit not given here. The gist of the method:
(§2)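 Solubilised membranes from sonicated E. coli UB1005 served as the binding-protein source. Binding was read as inhibition of [14C]penicillin G binding.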

The subject of experiment [5] is Enterobacter cloacae. The experiment is described as follows: Bacterial challenge for systemic murine infection against Enterobacter cloacae 5699. Format: functional. The gist of the method:
(§3)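 Mouse protection test in CD1 Swiss albino mice (18-20 g). Mice were infected intraperitoneally with 0.5 mL of diluted bacterial suspension. A single subcutaneous dose at the dorsal neck base was given within 5 min, with doses from 250 to 0.05 mg/kg. Six mice per group were used. ED50 was obtained by the Reed-Muench method.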

In experiment [6] the test system is Staphylococcus aureus. The experiment is described as follows: In vitro minimum inhibitory concentration was measured against Staphylococcus aureus 67-0 (Methicillin resistant) strain. In kind it is functional.
Experiment [7] relates to Pseudomonas aeruginosa. The experiment is described as follows: In vitro minimum inhibitory concentration was measured against Pseudomonas aeruginosa 8780 strain. Format: functional. The gist of the method:
as §1

Experiment [8] relates to Escherichia coli. The experiment can be described thus: Minimum inhibitory concentration for DC2, a permeability mutant. An outline of the steps:
(§4)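 MICs were determined by agar dilution with 2-fold dilutions giving final 128–0.0156 µg/mL, extended to 0.000977 µg/mL where needed. Streptococci were tested on brain heart infusion agar plus 20 units/mL catalase, Proteus on Mueller-Hinton with 3% agar, and others on Mueller-Hinton agar. Inocula were 100-fold-diluted overnight cultures, about 3 × 10^4 CFU/spot, read after overnight incubation at 36 °C.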

A further experiment concerns Citrobacter freundii. The experiment can be described thus: In vitro minimum inhibitory concentration was measured against Citrobacter freundii BS-16 (beta lactamase producer) strain. Format: functional. An outline of the steps:
as §4

For experiment [9], the system named is Escherichia coli. The experiment can be described thus: In vitro minimum inhibitory concentration was measured against Escherichia coli ATCC 25922 strain. Format: functional. An outline of the steps:
as §1

For a further experiment, the system named is Klebsiella pneumoniae. The experiment is described as follows: In vitro minimum inhibitory concentration was measured against Klebsiella pneumoniae A strain. In kind it is functional. An outline of the steps:
as §1

The test system of another experiment is Proteus vulgaris. The experiment can be described thus: In vitro minimum inhibitory concentration was measured against Proteus vulgaris 1028BC (beta lactamase producer) strain. Format: functional. The gist of the method: as §1
Another experiment deals with Enterococcus faecalis. The experiment can be described thus: In vitro minimum inhibitory concentration was measured against Enterococcus faecalis ATCC 29212 strain. Format: functional. An outline of the steps:
as §1

Experiment [10] has as its system Serratia marcescens. The experiment is described as follows: Bacterial challenge for systemic murine infection against Serratia marcescens SM. In kind it is functional. An outline of the steps:
as §3

For experiment [11], the system named is Escherichia coli. The experiment is described as follows: Minimum inhibitory concentration against E. coli UB1005 (DC0).
The target of experiment [12] is T2, Penicillin-binding protein 1A (Escherichia coli K-12) (UniProt P02918).
T2 sequence (whole entry): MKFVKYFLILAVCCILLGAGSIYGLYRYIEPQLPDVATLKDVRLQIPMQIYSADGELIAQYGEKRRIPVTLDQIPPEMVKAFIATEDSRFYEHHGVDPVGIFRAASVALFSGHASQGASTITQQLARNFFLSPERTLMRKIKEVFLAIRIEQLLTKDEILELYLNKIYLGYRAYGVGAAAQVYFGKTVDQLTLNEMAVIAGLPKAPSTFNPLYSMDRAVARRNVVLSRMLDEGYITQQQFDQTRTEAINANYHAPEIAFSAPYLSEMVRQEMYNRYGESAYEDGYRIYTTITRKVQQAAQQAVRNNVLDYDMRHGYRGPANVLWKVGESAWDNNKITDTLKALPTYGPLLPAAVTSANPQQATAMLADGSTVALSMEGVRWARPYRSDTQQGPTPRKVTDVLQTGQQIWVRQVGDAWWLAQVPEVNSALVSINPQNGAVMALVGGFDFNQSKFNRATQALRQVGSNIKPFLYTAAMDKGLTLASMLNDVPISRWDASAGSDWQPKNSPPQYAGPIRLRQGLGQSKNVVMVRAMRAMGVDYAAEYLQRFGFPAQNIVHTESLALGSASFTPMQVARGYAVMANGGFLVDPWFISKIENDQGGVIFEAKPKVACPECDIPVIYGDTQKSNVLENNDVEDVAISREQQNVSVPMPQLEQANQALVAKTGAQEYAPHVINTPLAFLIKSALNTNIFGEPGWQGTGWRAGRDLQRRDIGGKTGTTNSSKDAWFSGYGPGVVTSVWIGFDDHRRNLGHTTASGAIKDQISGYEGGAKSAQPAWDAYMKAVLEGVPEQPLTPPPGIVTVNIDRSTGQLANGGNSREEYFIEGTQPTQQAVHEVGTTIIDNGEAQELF
The experiment is described as follows: Affinity for penicillin binding protein 1a of Escherichia coli UB1005 (DC0) was evaluated. The arrangement: unit not given here. The gist of the method:
as §2

The next experiment deals with Streptococcus pneumoniae. The experiment can be described thus: Bacterial challenge for systemic murine infection against Streptococcus pneumoniae 6301. In kind it is functional.
The subject of experiment [13] is Staphylococcus aureus. The experiment is described as follows: Bacterial challenge for systemic murine infection against Staphylococcus aureus Smith. In kind it is functional.
Experiment [14] has as its system Serratia marcescens. The experiment can be described thus: In vitro minimum inhibitory concentration was measured against Serratia marcescens 1071(beta lactamase producer) strain. In kind it is functional. The gist of the method: as §1
The subject of experiment [15] is Escherichia coli. The experiment can be described thus: In vitro minimum inhibitory concentration was measured against Escherichia coli TEM-1 (Beta lactamase producer) strain. In kind it is functional. The gist of the method:
as §1

The test system of experiment [16] is Staphylococcus aureus. The experiment can be described thus: In vitro minimum inhibitory concentration was measured against Staphylococcus aureus smith strain. Format: functional.

In brackets after ≈: the same amount, converted by molar mass.

Turning to `CO/N=C(\C(=O)N[C@@H]1C(=O)N2C(C(=O)O)=C(CN3CCN(c4cc5c(cc4F)c(=O)c(C(=O)O)cn5C4CC4)CC3)CS[C@H]12)c1csc(N)n1`, the MIC against Pseudomonas aeruginosa [1] is 2 µg/mL (≈ 2.75 µM); against Escherichia coli [2], 0.125 µg/mL (≈ 0.172 µM); against Enterobacter cloacae [3] it was 0.5 µg/mL (≈ 0.688 µM); against Staphylococcus aureus [6], 8 µg/mL (≈ 11 µM); against Pseudomonas aeruginosa [7], 8 µg/mL (≈ 11 µM); against Escherichia coli [8] it was 0.063 µg/mL (≈ 0.0867 µM). The MIC was 0.125 µg/mL (≈ 0.172 µM) in the experiment with Citrobacter freundii; 0.125 µg/mL (≈ 0.172 µM) with Escherichia coli [9]; 1 µg/mL (≈ 1.38 µM) with Klebsiella pneumoniae; 0.25 µg/mL (≈ 0.344 µM) with Proteus vulgaris; 4 µg/mL (≈ 5.5 µM) against Enterococcus faecalis; 1 µg/mL (≈ 1.38 µM) in the experiment with Escherichia coli [11]. The MIC was found to be 1 µg/mL (≈ 1.38 µM) with Serratia marcescens [14], 0.25 µg/mL (≈ 0.344 µM) in the experiment with Escherichia coli [15] and 4 µg/mL (≈ 5.5 µM) against Staphylococcus aureus [16]. In addition, the Binding affinity in experiment [4] is 100; in experiment [12], > 100. For the same compound, the LD50 is reported as 7055 with Enterobacter cloacae [5], 27 in the experiment with Serratia marcescens [10], >10000 in the experiment on Streptococcus pneumoniae and >8 in the experiment with Staphylococcus aureus [13].
On to `CO/N=C(\C(=O)N[C@@H]1C(=O)N2C(C(=O)O)=C(COC(C)=O)CS[C@H]12)c1csc(N)n1` [CEFOTAXIME], for which the MIC is 128 µg/mL (≈ 281 µM) against Pseudomonas aeruginosa [1]; 0.031 µg/mL (≈ 0.0681 µM) in the experiment on Escherichia coli [2]; 0.125 µg/mL (≈ 0.274 µM) in the experiment on Enterobacter cloacae [3]; > 128 µg/mL against Staphylococcus aureus [6]; 16 µg/mL (≈ 35.1 µM) against Pseudomonas aeruginosa [7]; < 0.016 µg/mL in the experiment with Escherichia coli [8]. Further, the MIC in the experiment with Citrobacter freundii was 32 µg/mL (≈ 70.3 µM); against Escherichia coli [9] it was 0.063 µg/mL (≈ 0.138 µM); against Klebsiella pneumoniae, 0.031 µg/mL (≈ 0.0681 µM); with Proteus vulgaris, > 128 µg/mL; with Enterococcus faecalis, 0.25 µg/mL (≈ 0.549 µM); with Escherichia coli [11], 0.031 µg/mL (≈ 0.0681 µM). The MIC against Serratia marcescens [14] turned out to be 32 µg/mL (≈ 70.3 µM); with Escherichia coli [15], 0.063 µg/mL (≈ 0.138 µM); in the experiment with Staphylococcus aureus [16], 2 µg/mL (≈ 4.39 µM). Moreover, the Binding affinity in [4] is 100; in experiment [12], 0.1. Also, the LD50 in the experiment with Enterobacter cloacae [5] is 50; with Serratia marcescens [10] it was <25; in the experiment with Streptococcus pneumoniae, 69; in the experiment with Staphylococcus aureus [13], 6.
